Columns and labels:
[1] = molecular target: T1, Adrenergic receptor alpha-2 (Rattus norvegicus, UniProt P22086+P19328+P22909); test: The compound was evaluated for the antagonistic activity against alpha-2 adrenergic receptor.; type: functional
T1 sequence (P22086 whole entry): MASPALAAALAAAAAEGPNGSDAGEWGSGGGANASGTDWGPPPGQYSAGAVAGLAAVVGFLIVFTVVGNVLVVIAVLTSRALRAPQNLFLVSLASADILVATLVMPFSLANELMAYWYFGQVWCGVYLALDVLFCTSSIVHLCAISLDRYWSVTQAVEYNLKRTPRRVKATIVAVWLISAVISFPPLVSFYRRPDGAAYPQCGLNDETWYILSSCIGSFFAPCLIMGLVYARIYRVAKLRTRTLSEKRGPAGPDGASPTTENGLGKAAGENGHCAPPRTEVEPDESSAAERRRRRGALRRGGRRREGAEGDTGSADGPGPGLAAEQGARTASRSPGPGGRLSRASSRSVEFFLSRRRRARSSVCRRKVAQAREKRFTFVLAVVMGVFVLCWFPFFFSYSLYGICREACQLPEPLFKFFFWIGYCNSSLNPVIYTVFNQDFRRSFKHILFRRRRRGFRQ
T1 sequence (P19328 whole entry): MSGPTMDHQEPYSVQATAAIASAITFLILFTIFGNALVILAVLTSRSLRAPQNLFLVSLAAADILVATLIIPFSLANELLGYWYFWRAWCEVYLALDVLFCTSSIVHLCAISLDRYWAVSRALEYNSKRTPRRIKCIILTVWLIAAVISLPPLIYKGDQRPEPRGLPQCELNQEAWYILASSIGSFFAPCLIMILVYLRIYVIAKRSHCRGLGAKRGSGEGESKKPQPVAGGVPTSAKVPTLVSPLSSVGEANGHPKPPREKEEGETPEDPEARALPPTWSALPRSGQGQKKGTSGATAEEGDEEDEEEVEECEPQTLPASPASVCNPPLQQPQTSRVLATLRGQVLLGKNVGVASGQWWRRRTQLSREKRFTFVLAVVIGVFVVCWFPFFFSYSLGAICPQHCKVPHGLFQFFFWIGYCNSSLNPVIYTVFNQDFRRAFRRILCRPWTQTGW
T1 sequence (P22909 whole entry): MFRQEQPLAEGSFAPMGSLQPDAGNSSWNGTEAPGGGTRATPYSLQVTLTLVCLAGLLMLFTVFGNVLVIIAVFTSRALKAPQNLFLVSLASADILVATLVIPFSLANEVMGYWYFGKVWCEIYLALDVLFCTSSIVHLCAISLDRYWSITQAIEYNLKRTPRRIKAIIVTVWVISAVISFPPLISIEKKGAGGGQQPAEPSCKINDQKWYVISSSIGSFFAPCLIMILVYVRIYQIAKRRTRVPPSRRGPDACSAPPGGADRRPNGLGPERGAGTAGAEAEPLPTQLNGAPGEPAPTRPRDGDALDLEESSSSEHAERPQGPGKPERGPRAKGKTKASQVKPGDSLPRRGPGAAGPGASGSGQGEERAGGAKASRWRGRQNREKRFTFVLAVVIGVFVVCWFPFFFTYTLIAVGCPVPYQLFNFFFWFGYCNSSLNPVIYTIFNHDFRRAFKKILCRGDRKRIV

[2] = molecular target: Beta-1 adrenergic receptor (Cavia porcellus, UniProt B0FL73); test: The compound was evaluated for the antagonistic activity against beta-1 adrenergic receptor; type: functional; conditions: read-out: pA2 (converted)
Summary of the method: (§1)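 Isolated tissue suited to each receptor test, held in 10-mL organ baths of Krebs-Henseleit solution at 37 °C and gassed with 95% O2/5% CO2. Antagonism was judged by how several concentrations of test agent altered a cumulative concentration-response curve to a receptor-specific agonist.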

Cavia porcellus = species on record: Cavia porcellus; test: Beta-2-adrenoceptor ISA (intrinsic sympathomimetic activity)was measured as relaxant effect against a PGF2-alpha contracted guinea pig trachea at 3x10E -7 M; type: functional
Rattus norvegicus [3] = test: Maximal change in heart rate (HR) measured as % change from pretreatment value at dose of 100 mg/kg in SHR; type: functional
Summary of the method: (§2)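 Spontaneously hypertensive rats; test agent dissolved or dispersed in 0.5% methylcellulose and given by gastric gavage at 5 mL/kg after a 1-h equilibration. Doses ranged from 1 to 100 mg/kg, with 4–8 animals per dose. MABP and HR were monitored for 4 h. Pretreatment values and maximal % change were recorded, and maximal changes were compared with vehicle by Dunnett's t test.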

Rattus norvegicus [4] = test: Maximal change in heart rate (HR) measured as % change from pretreatment value at dose of 10 mg/kg in SHR; type: functional; summary of the method: as §2
Rattus norvegicus [5] = test: Maximal change in heart rate (HR) measured as % change from pretreatment value at dose of 1 mg/kg in SHR; type: functional; summary of the method: as §2
Rattus norvegicus [6] = test: Maximal change in heart rate (HR) measured as % change from pretreatment value at dose of 2.5 mg/kg; type: functional; summary of the method: as §2
Rattus norvegicus [7] = test: Maximal change in heart rate (HR) measured as % change from pretreatment value at dose of 5 mg/kg; type: functional; summary of the method: as §2
Rattus norvegicus [8] = test: Maximal change in mean arterial blood pressure (MABP) measured as % change from pretreatment value at dose of 100 mg/kg in SHR; type: functional; summary of the method: as §2
Rattus norvegicus [9] = test: Maximal change in mean arterial blood pressure (MABP) measured as % change from pretreatment value at dose of 10 mg/kg in SHR; type: functional; summary of the method: as §2
Rattus norvegicus [10] = test: Maximal change in mean arterial blood pressure (MABP) measured as % change from pretreatment value at dose of 1 mg/kg in SHR; type: functional; summary of the method: as §2
Rattus norvegicus [11] = test: Maximal change in mean arterial blood pressure (MABP) measured as % change from pretreatment value at dose of 2.5 mg/kg in SHR; type: functional; summary of the method: as §2
Rattus norvegicus [12] = test: Maximal change in mean arterial blood pressure (MABP) measured as % change from pretreatment value at dose of 25 mg/kg in SHR; type: functional; summary of the method: as §2
Rattus norvegicus [13] = test: Maximal change in mean arterial blood pressure (MABP) measured as % change from pretreatment value at dose of 5 mg/kg in SHR; type: functional; summary of the method: as §2
Rattus norvegicus [14] = test: Maximal change in heart rate (HR) measured as pretreatment value at dose of 25 mg/kg in SHR; type: functional; summary of the method: as §2
Rattus norvegicus [15] = test: Maximal change in heart rate (HR) measured as pretreatment value at dose of 5 mg/kg in SHR; type: functional; summary of the method: as §2
Rattus norvegicus [16] = test: Maximal change in heart rate (HR) measured as pretreatment value at dose of 100 mg/kg in SHR; type: functional; summary of the method: as §2
Rattus norvegicus [17] = test: Maximal change in heart rate (HR) measured as pretreatment value at dose of 10 mg/kg in SHR; type: functional; summary of the method: as §2
Rattus norvegicus [18] = test: Maximal change in heart rate (HR) measured as pretreatment value at dose of 1 mg/kg in SHR; type: functional; summary of the method: as §2
Rattus norvegicus [19] = test: Maximal change in heart rate (HR) measured as pretreatment value at dose of 2.5 mg/kg in SHR; type: functional; summary of the method: as §2
Rattus norvegicus [20] = test: Maximal change in mean arterial blood pressure (MABP) measured as pretreatment value at dose of 100 mg/kg in SHR; type: functional; summary of the method: as §2
Rattus norvegicus [21] = test: Maximal change in mean arterial blood pressure (MABP) measured as pretreatment value at dose of 10 mg/kg in SHR; type: functional; summary of the method: as §2
Rattus norvegicus [22] = test: Maximal change in mean arterial blood pressure (MABP) measured as pretreatment value at dose of 1 mg/kg in SHR; type: functional; summary of the method: as §2
Rattus norvegicus [23] = test: Maximal change in mean arterial blood pressure (MABP) measured as pretreatment value at dose of 2.5 mg/kg in SHR; type: functional; summary of the method: as §2
Rattus norvegicus [24] = test: Maximal change in mean arterial blood pressure (MABP) measured as pretreatment value at dose of 25 mg/kg in SHR; type: functional; summary of the method: as §2
Rattus norvegicus [25] = test: Maximal change in mean arterial blood pressure (MABP) measured as pretreatment value at dose of 5 mg/kg in SHR; type: functional; summary of the method: as §2
[26] = molecular target: Beta-2 adrenergic receptor (Cavia porcellus, UniProt Q8K4Z4); test: The compound was evaluated for the antagonistic activity against beta-2 adrenergic receptor.; type: functional; conditions: read-out: pA2 (converted); summary of the method: as §1
Rattus norvegicus [27] = test: Maximal change in heart rate (HR) measured as % change from pretreatment value at dose of 25 mg/kg; type: functional; summary of the method: as §2
[28] = molecular target: Alpha-1 adrenergic receptor; test: The compound was evaluated for the antagonistic activity against alpha-1 adrenergic receptor.; conditions: read-out: pA2 (converted)

Sequence of Beta-1 adrenergic receptor (B0FL73 whole entry): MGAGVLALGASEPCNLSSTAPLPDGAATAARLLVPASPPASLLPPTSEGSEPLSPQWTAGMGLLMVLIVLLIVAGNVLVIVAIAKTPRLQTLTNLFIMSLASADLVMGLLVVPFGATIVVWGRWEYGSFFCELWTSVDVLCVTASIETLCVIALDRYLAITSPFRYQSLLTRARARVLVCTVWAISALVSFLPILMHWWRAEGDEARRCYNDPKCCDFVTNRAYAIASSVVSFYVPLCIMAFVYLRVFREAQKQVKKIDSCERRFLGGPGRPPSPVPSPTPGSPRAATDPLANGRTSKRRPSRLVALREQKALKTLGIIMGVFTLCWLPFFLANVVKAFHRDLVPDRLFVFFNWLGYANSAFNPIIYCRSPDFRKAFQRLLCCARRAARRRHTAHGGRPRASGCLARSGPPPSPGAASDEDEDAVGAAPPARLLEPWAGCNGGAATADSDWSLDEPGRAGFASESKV
Sequence of Beta-2 adrenergic receptor (Q8K4Z4 whole entry): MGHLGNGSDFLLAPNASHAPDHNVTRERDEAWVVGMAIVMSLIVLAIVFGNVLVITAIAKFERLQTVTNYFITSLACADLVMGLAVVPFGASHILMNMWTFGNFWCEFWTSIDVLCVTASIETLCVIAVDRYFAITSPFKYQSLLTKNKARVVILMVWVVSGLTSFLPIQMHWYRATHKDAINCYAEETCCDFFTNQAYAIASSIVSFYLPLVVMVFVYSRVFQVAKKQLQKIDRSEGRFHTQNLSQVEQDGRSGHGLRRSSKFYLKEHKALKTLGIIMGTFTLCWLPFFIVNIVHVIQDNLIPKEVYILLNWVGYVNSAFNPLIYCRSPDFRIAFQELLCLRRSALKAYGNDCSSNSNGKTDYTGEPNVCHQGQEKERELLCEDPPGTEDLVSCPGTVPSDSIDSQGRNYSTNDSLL

In the case of CC(CCc1ccccc1)NCC(O)c1cc(C(N)=O)c2[nH]ccc2c1 (centres undefined), the pA2 [1] is reported as 5.4, the Kb [2] is reported as 39.8 nM and the Change (Cavia porcellus) is reported as 89%. The Change (Rattus norvegicus [3]) was -26%, the Change (Rattus norvegicus [4]) was -15% and the Change (Rattus norvegicus [5]) was -3%. For the same compound, the Change (Rattus norvegicus [6]) was -10%, the Change (Rattus norvegicus [7]) was -12% and the Change (Rattus norvegicus [8]) was -45%. The Change (Rattus norvegicus [9]) was -40%, the Change (Rattus norvegicus [10]) was -9% and the Change (Rattus norvegicus [11]) was -25%. It also gave a Change (Rattus norvegicus [12]) of -47%, a Change (Rattus norvegicus [13]) of -32% and an HR (Rattus norvegicus [14]) of 426 beats min-1. It also gave an HR (Rattus norvegicus [15]) of 439 beats min-1, an HR (Rattus norvegicus [16]) of 425 beats min-1 and an HR (Rattus norvegicus [17]) of 430 beats min-1. For the same compound, the HR (Rattus norvegicus [18]) was 442 beats min-1, the HR (Rattus norvegicus [19]) was 419 beats min-1 and the MABP (Rattus norvegicus [20]) was 178 mmHg. It also gave an MABP (Rattus norvegicus [21]) of 166 mmHg, an MABP (Rattus norvegicus [22]) of 171 mmHg and an MABP (Rattus norvegicus [23]) of 176 mmHg. For the same compound, the MABP (Rattus norvegicus [24]) was 183 mmHg, the MABP (Rattus norvegicus [25]) was 176 mmHg and the Kb [26] was 50.1 nM. For the same compound, the Change (Rattus norvegicus [27]) was -18% and the Kb [28] was 251 nM.

Source: ChEMBL document CHEMBL1123192 (J Med Chem, 1986)
